In article PMC10286277 (ACS Omega, 2023):

Key:
breast cancer MDA-MB-231 = assay: MTT cell viability assay; type: cell-based, human; details: MDA-MB-231, 24 h
Method in brief: (§1)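 Cells were seeded at 2×10^4 per well, held overnight at 37 °C in humidified CO₂ and treated with test compound at […] for 24 h. MTT (0.5 mg/mL) was added for 4 h in the dark and then removed. Formazan was dissolved in DMSO and absorbance read at 570 nm.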

cervical cancer HeLa = assay: MTT cell viability assay; type: cell-based, human; details: 24 h
Method in brief: as §1

pUC19 DNA = assay: Hydrolytic DNA cleavage, gel electrophoresis without external agent or light; type: biochemical; details: 400 μM, control experiments
Method in brief: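 pUC19 DNA (200 ng) in 50 mM Tris–HCl, pH 8, was incubated with test compound (0–400 μM) in 10 μL for 2 h at 37 °C, with no added agent and no light. Controls used Cu(OAc)₂·H₂O, free ligand or imidazole, each at 400 μM. Samples were run on 1% agarose in TAE (pH 8.4) for 1.5 h at 60 V, stained with 0.5 μg/mL ethidium bromide and imaged under UV for conversion to nicked circular form.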

Compound | sensitivity of cells in MTT cell viability assay (in words) (breast cancer MDA-MB-231) | IC50 (cervical cancer HeLa) [µM] | DNA cleavage by starting materials alone (pUC19 DNA)
N.N.[Cl][Pt][Cl] [cisplatin, reference compound] | resistant | 30.9 ± 0.45 | 
CC(=O)[O-].CC(=O)[O-].O.[Cu+2] [Cu(OAc)2·H2O, copper(II) acetate monohydrate] |  |  | No cleavage was detected
c1c[nH]cn1 [imidazole] |  |  | No cleavage was detected
2-(2-Hydroxyphenyl)benzothiazoline |  |  | No cleavage was detected
